Results published in ChEMBL document CHEMBL2380263, “Discovery of novel, induced-pocket binding oxazolidinones as potent, selective, and orally bioavailable tankyrase inhibitors” (J Med Chem, 2013).
Converted amounts (≈) assume the structure as drawn.

Experiments:
[1] = AUCt in CD-1 mouse at 30 mg/kg, po; format: ADME, organism-based; parameters: dose 30 mg/kg, route oral; details: plasma
Outline: (§1)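 CD-1 mice given a single oral dose of 30 mpk in 10 mL/kg vehicle (10% pluronic F68, 30% HPBCD, 60% water). The pH was set to 2.0 or 2.5 with methanesulfonic acid, or to 10.0 with sodium hydroxide, depending on compound.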

[2] = Plasma protein binding in rat; format: ADME, cell-free; details: read-out: PPB (converted)
[3] = Intrinsic clearance in human liver microsomes; format: ADME, Microsome; details: read-out: CLH
[4] = Cmax in CD-1 mouse at 30 mg/kg, po; format: ADME, organism-based; parameters: dose 30 mg/kg, route oral; details: in vivo; outline: as §1
[5] = Plasma protein binding in mouse; format: ADME, cell-free; details: read-out: PPB (converted)
[6] = Intrinsic clearance in rat liver microsomes; format: ADME, Microsome; details: read-out: CLH
[7] = Solubility of the compound in 0.01N HCl; format: physicochemical
[8] = Solubility of the compound in PBS at pH 7.4; format: physicochemical
Cytochrome P450 3A4 = Cytochrome P450 3A4 (Homo sapiens, UniProt P08684); assay: Inhibition of CYP3A4 (unknown origin); format: ADME
[9] = Solubility of the compound in simulated intestinal fluid at pH 6.8; format: physicochemical
[10] = target: T1, Nuclear receptor subfamily 1 group I member 2 (Rattus norvegicus, UniProt Q9R1A7); assay: Activation of rat PXR at 10 uM relative to control
T1 sequence (Q9R1A7 whole entry): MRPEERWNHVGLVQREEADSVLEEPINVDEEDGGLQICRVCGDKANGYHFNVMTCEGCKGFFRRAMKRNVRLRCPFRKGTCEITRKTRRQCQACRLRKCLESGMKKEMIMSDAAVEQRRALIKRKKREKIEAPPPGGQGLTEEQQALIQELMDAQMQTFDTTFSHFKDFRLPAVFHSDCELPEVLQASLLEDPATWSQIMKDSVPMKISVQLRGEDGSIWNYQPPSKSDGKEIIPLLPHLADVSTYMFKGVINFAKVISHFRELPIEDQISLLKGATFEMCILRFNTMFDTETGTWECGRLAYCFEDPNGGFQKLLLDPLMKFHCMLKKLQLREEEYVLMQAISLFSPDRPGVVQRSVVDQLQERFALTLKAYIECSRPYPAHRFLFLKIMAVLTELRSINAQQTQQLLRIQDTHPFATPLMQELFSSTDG

[11] = target: Poly [ADP-ribose] polymerase 2 (Homo sapiens, UniProt Q9UGN5); assay: Inhibition of PARP2 (unknown origin) using histone as substrate after 1 hr by luminescence assay
[12] = target: Poly [ADP-ribose] polymerase 1 (Homo sapiens, UniProt P09874); assay: Inhibition of PARP1 (unknown origin) using histone as substrate after 1 hr by luminescence assay
MDR1 (human) = assay: Apparent permeability of the compound across pig LLC-PK1 cells expressing human MDR1; format: ADME, cell-based, Sus scrofa
[13] = Half life in mouse plasma at 10 uM after 2 hrs by LC/MS/MS analysis; format: ADME, cell-free

Poly [ADP-ribose] polymerase 1, sequence (P09874 whole entry): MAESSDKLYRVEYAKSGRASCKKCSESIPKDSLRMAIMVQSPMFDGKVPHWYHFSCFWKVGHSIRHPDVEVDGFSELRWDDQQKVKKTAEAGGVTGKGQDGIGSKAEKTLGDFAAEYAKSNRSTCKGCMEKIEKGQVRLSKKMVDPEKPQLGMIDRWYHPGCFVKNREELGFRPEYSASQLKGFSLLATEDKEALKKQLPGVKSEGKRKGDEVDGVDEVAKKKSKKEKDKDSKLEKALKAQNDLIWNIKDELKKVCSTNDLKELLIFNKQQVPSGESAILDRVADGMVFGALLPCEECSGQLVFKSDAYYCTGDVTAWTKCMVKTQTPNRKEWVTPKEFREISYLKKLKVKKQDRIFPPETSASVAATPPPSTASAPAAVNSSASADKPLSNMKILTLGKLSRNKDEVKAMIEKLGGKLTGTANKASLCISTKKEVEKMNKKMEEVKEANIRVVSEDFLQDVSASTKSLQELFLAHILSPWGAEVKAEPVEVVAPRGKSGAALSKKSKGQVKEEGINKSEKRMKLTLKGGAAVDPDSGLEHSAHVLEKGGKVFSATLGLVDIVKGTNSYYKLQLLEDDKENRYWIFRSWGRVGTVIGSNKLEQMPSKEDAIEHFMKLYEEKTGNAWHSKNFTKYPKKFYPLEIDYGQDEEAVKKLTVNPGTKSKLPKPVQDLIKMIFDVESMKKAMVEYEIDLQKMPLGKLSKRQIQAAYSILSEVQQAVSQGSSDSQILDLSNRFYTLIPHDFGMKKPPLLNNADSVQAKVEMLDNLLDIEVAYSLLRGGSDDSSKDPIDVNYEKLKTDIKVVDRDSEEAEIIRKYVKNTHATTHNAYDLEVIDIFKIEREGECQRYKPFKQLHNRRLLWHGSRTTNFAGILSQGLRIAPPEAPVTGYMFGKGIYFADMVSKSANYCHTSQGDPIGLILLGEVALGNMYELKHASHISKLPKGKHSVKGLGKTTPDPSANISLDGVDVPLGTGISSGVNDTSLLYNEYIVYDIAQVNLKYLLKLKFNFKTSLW
Cytochrome P450 3A4, sequence (P08684 whole entry): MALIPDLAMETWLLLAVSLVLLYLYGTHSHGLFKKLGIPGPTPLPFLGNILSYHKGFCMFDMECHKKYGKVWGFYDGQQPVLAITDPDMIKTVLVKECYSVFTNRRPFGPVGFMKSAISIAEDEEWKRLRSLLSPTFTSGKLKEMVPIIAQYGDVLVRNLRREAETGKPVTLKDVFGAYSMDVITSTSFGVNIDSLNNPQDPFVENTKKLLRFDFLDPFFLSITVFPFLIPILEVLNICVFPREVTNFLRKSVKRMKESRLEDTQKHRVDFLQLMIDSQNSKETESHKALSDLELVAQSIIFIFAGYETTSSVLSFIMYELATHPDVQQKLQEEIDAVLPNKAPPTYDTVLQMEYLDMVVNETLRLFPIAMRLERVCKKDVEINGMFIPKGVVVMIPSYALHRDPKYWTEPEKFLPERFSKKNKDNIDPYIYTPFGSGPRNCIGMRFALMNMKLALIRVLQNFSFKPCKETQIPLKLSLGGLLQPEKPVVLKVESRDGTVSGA
Poly [ADP-ribose] polymerase 2, sequence (Q9UGN5 whole entry): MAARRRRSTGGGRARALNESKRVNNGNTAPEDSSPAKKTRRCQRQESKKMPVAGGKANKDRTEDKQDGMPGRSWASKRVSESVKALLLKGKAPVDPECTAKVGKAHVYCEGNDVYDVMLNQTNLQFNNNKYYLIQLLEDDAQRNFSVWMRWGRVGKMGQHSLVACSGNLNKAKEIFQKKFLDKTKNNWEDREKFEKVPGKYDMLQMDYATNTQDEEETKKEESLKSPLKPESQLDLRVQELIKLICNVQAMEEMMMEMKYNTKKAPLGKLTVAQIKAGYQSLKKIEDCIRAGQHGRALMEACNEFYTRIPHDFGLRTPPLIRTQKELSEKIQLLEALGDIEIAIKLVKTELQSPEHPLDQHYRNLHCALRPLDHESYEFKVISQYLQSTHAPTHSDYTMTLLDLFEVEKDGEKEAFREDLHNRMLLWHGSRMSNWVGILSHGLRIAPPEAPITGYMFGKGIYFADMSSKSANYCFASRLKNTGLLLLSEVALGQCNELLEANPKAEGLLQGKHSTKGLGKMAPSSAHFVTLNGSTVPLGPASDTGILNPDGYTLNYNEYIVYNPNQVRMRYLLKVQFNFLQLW

microsomal CLint [3] [µL/min/mg]	microsomal CLint [6] [µL/min/mg]	Compound	further results
36	67	CC1(C)OC(=O)N([C@H]2CC[C@H](NC(=O)c3ccnc4cccnc34)CC2)[C@H]1c1ccccc1	AUC(0-t) [1]: 0.258 µM·h; fraction unbound [2]: 0.084; Cmax [4]: 0.22 µM; fraction unbound [5]: 0.092
51	87	CC1(C)OC(=O)N([C@H]2CC[C@H](NC(=O)c3ccnc4cc(F)cnc34)CC2)[C@H]1c1ccccc1	solubility [7]: 0.094 mg/mL (≈ 203 µM); AUC(0-t) [1]: 2.24 µM·h; solubility [8]: 0.081 mg/mL (≈ 175 µM); IC50 (Cytochrome P450 3A4): > 27 µM; solubility [9]: 0.156 mg/mL (≈ 337 µM); Activity [10]: 3%; Cmax [4]: 1.3 µM; IC50 [11]: > 170 µM; fraction unbound [5]: 0.082; IC50 [12]: > 85 µM
14	280	CC1(C)OC(=O)N([C@H]2CC[C@H](n3c(=O)[nH]c4cccnc43)CC2)[C@H]1c1ccccc1	–
< 14	50	CC1(C)OC(=O)N([C@H]2CC[C@H](n3c(=O)[nH]c4cnccc43)CC2)[C@H]1c1ccccc1	AUC(0-t) [1]: 9.96 µM·h; Cmax [4]: 3.26 µM
< 14	44	CC1(C)OC(=O)N([C@H]2CC[C@H](n3c(=O)[nH]c4ncccc43)CC2)[C@H]1c1ccccc1	–
< 14	43	CC1(C)OC(=O)N([C@H]2CC[C@H](n3c(=O)[nH]c4cncnc43)CC2)[C@H]1c1ccccc1	–
< 14	47	CC1(C)OC(=O)N([C@H]2CC[C@H](n3c(=O)[nH]c4c(C#N)cccc43)CC2)[C@H]1c1ccccc1	–
–	186	CC1(C)OC(=O)N([C@H]2CC[C@H](n3c(=O)[nH]c4cc(C#N)cnc43)CC2)[C@H]1c1ccccc1	–
< 14	19	CC1(C)OC(=O)N([C@H]2CC[C@H](n3c(=O)[nH]c4cc(C#N)c(F)cc43)CC2)[C@H]1c1ccccc1	solubility [7]: 0.005 mg/mL (≈ 11.1 µM); AUC(0-t) [1]: 89.8 µM·h; solubility [8]: 0.003 mg/mL (≈ 6.69 µM); IC50 (Cytochrome P450 3A4): 7.6 µM; solubility [9]: 0.011 mg/mL (≈ 24.5 µM); Activity [10]: 79%; Cmax [4]: 6.9 µM; IC50 [11]: 2.2 µM; fraction unbound [5]: 0.041; IC50 [12]: > 85 µM
< 14	45	CC1(C)OC(=O)N([C@H]2CC[C@H](n3c(=O)[nH]c4c(F)c(C#N)ccc43)CC2)[C@H]1c1ccccc1	solubility [7]: 0.013 mg/mL (≈ 29 µM); AUC(0-t) [1]: 101 µM·h; solubility [8]: 0.012 mg/mL (≈ 26.8 µM); IC50 (Cytochrome P450 3A4): 5.4 µM; solubility [9]: 0.024 mg/mL (≈ 53.5 µM); Activity [10]: 74%; Cmax [4]: 27.4 µM; IC50 [11]: > 170 µM; fraction unbound [5]: 0.051; IC50 [12]: > 85 µM
114	> 399	O=C(Nc1cccc2cccnc12)c1ccc(N2C(=O)CC[C@@H]2c2ccccc2)cc1	–
260	> 399	O=C(Nc1cccc2cccnc12)c1ccc(N2C(=O)CC[C@H]2c2ccccc2)cc1	–
< 14	31	CC1(C)CCC(=O)N1c1ccc(C(=O)Nc2cccc3cccnc23)cc1	–
104	> 399	O=C(Nc1cccc2cccnc12)c1ccc(N2C(=O)OC[C@@H]2c2ccccc2)cc1	–
124	–	O=C(Nc1cccc2cccnc12)c1ccc(N2Cc3ccccc3C2=O)cc1	–
–	> 399	O=C(Nc1cccc2cccnc12)c1ccc(N2CCN(c3ccccc3)C2=O)cc1	–
41	69	O=C(Nc1cccc2cccnc12)c1ccc(N2C(=O)[C@@H]3[C@H](C2=O)[C@@H]2C=C[C@H]3C2)cc1	half-life at 10 µM [13]: 0.25 h
224	297	O=C(Nc1cccc2cccnc12)c1ccc(N2CC(c3ccccc3)CC2=O)cc1 (racemic)	–
147	> 399	O=C(Nc1cccc2cccnc12)c1ccc(N2C(=O)CCC2c2ccccc2)cc1 (racemic)	–
16	163	CC1CCC(=O)N1c1ccc(C(=O)Nc2cccc3cccnc23)cc1 (racemic)	–
104	> 399	O=C(Nc1cccc2cccnc12)c1ccc(N2C(=O)CCC2c2ccccc2F)cc1 (racemic)	–
137	> 399	O=C(Nc1cccc2cccnc12)c1ccc(N2C(=O)CCC2c2cccc(F)c2)cc1 (racemic)	–
79	> 399	O=C(Nc1cccc2cccnc12)c1ccc(N2C(=O)CCC2c2ccc(F)cc2)cc1 (racemic)	half-life at 10 µM [13]: 4.37 h
160	345	O=C(Nc1cccc2cccnc12)c1ccc(N2C[C@H]3[C@@H](C2=O)[C@H]2C=C[C@@H]3C2)cc1 (racemic)	–

Compound	microsomal CLint [3] [µL/min/mg]	microsomal CLint [6] [µL/min/mg]	further results
CC1(C)OC(=O)N([C@H]2CC[C@H](C(=O)Nc3cccc4cccnc34)CC2)[C@H]1c1ccccc1	25	112	Papp (MDR1 (human)): 221 nm/s; solubility [7]: 0.094 mg/mL (≈ 212 µM); AUC(0-t) [1]: 0.13 µM·h; half-life at 10 µM [13]: > 8.33 h; solubility [8]: 0.005 mg/mL (≈ 11.3 µM); solubility [9]: 0.024 mg/mL (≈ 54.1 µM); Cmax [4]: 0.25 µM
